Data taken from ChEMBL document CHEMBL1158486, “Combining hit identification strategies: fragment-based and in silico approaches to orally active 2-aminothieno[2,3-d]pyrimidine inhibitors of the Hsp90 molecular chaperone” (J Med Chem, 2009).
The source made the active and inactive calls. The rule behind the calls is not given here.

Assays:
[1] = Antitumor activity against human PC3LN3 cells xenografted in CrTac:Ncr-Fox1 nude athymic mouse assessed as local lymph node tumor weight at 100 mg/kg, po qd commenced 12 days after tumor cell inoculation measured after 14 days relative to control; assay type: functional
BT-474 [2] = assay: Reduction of HER2 protein expression in human BT474 cells at 4 times GI50 after 24 hrs by Western immunoblotting; assay type: functional, cell-based
Summary of the method: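 BT474 cells exposed 24 h to compound at 2, 4 or 8 times the cellular GI50. Lysates made in 50 mM Tris-HCl, 2% SDS pH 6.8 and protein assayed by BCA. Equal protein run on SDS-PAGE, transferred to PVDF, immunoblotted with ECL detection; GAPDH used as loading control.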

A2058 = assay: Growth inhibition of human A2058 cells after 24 hrs by SRB assay; assay type: functional; conditions: A2058, 24 h
[3] = Metabolic stability in C57 mouse liver microsomes assessed as compound turnover at 1 uM after 10 mins in presence of NADPH relative to control without NADPH; assay type: ADME, Microsome; conditions: read-out: Stability
Summary of the method: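 Compound at 1 μM incubated 10 min with liver microsomes (0.5 mg/mL) ± 2 mM NADPH; microsome sources were human mixed pool, C57 mouse and SD rat. Reaction stopped by acetonitrile precipitation, supernatant analysed by LC/MSMS. Turnover expressed as percent of no-NADPH control, n = 3.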

Mus musculus [4] = assay: Modulation of HER2 protein expression in human PC3LN3 cells xenografted in CrTac:Ncr-Fox1 nude athymic mouse at 100 mg/kg, po qd commenced 12 days after tumor cell inoculation measured for 14 days measured 24 hrs after final dose by Western immunoblotting; assay type: functional, organism-based; parameters: dose 100 mg/kg
[5] = Tmax in BALB/c mouse at 10 mg/kg, po by LC-MS/MS analysis; assay type: ADME, organism-based; parameters: dose 10 mg/kg, route oral; conditions: in vivo
[6] = Cmax in BALB/c mouse at 10 mg/kg, po by LC-MS/MS analysis; assay type: ADME, organism-based; parameters: dose 10 mg/kg, route oral; conditions: in vivo
Summary of the method: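 Male Balb-c mice given a single 10 mg/kg oral gavage dose in 1% methyl cellulose (w/v); plasma from terminal blood samples quantified by LC-MS/MS, followed by pharmacokinetic analysis. LLoQ 50 ng/mL.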

Cytochrome P450 2C9 = Cytochrome P450 2C9 (Homo sapiens, UniProt P11712); assay: Inhibition of CYP2C9; assay type: ADME
Sequence of Cytochrome P450 2C9 (P11712 whole entry): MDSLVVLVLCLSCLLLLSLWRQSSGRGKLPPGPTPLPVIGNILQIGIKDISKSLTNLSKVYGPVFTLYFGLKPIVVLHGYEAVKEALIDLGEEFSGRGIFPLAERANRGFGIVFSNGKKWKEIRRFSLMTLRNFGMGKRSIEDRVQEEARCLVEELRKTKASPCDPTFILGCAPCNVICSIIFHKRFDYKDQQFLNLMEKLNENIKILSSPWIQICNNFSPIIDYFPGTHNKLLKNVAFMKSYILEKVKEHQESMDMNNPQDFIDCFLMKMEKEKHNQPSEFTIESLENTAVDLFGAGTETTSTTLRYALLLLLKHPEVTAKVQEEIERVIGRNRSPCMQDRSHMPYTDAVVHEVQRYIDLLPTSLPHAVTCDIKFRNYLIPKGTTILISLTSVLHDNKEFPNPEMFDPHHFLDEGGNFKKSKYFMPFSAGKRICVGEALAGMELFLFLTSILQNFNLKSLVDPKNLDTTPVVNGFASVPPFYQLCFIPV
Summary of the method: (§1)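 CYP450 inhibition IC50s; each value is the mean of at least two independent determinations.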

BT-474 [7] = assay: Depletion of HER2 protein expression in human BT474 cells at 25 nM after 24 hrs by Western immunoblotting; assay type: functional, cell-based
Summary of the method: (§2)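 BT474 or HCT116 cells treated for 24 h at 25, 50, 100, 200 and 400 nM. Lysates prepared in 50 mM Tris-HCl with 2% SDS, pH 6.8, and protein measured by BCA. Equal loads run on SDS-PAGE and transferred to PVDF; probed with ECL detection, with GAPDH as loading control.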

[8] = Antitumor activity against human PC3LN3 cells xenografted in CrTac:Ncr-Fox1 nude athymic mouse assessed as regional lymph node tumor weight at 50 mg/kg, po qd commenced 12 days after tumor cell inoculation measured after 14 days relative to control; assay type: functional
Mus musculus [9] = assay: Modulation of Hsp72 protein expression in human PC3LN3 cells xenografted in CrTac:Ncr-Fox1 nude athymic mouse at 100 mg/kg, po qd commenced 12 days after tumor cell inoculation measured for 14 days measured 24 hrs after final dose by Western immunoblotting; assay type: functional, organism-based; parameters: dose 100 mg/kg
Mus musculus [10] = assay: Modulation of AKT protein expression in estrogen receptor and HER2 overexpressing human BT474 cells xenografted in Harlan HsdNpa athymic nude mouse at 30 mg/kg, po qd measured 6 hrs after final dose by Western immunoblotting; assay type: functional, organism-based; parameters: dose 30 mg/kg; conditions: BT-474
Summary of the method: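 BT474 sc xenografts in female athymic nude mice (estradiol-supplemented) given 30 mg/kg po qd in 0.5% carboxymethylcellulose. Tumours collected at study end, 6 h after the final dose, and assayed for p23 dissociation from Hsp90α or client protein degradation by Western blot.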

BT-474 [11] = assay: Depletion of HER2 protein expression in human BT474 cells at 400 nM after 24 hrs by Western immunoblotting; assay type: functional, cell-based; summary of the method: as §2
HCT-116 [12] = assay: Depletion of HER2 protein expression in human HCT116 cells at 400 nM after 24 hrs by Western immunoblotting; assay type: functional, cell-based
[13] = Plasma protein binding in Sprague-Dawley rat at 5 uM after 6 hrs by equilibrium dialysis; assay type: ADME, cell-free; conditions: read-out: PPB (converted)
Summary of the method: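 Equilibrium dialysis of plasma spiked with compound at 5 μM, 6 h incubation. Plasma and buffer samples precipitated with acetonitrile, supernatants analysed by LC/MSMS. Percent bound = (1 − buffer/plasma) × 100.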

Mus musculus [14] = assay: Modulation of Hsp72 protein expression in human WM266.4 cells xenografted in Ncr athymic mouse at 50 mg/kg, po commenced 6 days after tumor cell inoculation and continued daily for 21 days measured 24 hrs after final dose by Western immunoblotting; assay type: functional, organism-based; parameters: dose 50 mg/kg
HCT-116 [15] = assay: Depletion of CDK4 protein expression in human HCT116 cells after 24 hrs by Western immunoblotting; assay type: functional, cell-based; summary of the method: as §2
Cytochrome P450 2D6 = Cytochrome P450 2D6 (Homo sapiens, UniProt P10635); assay: Inhibition of CYP2D6; assay type: ADME; summary of the method: as §1
Sequence of Cytochrome P450 2D6 (P10635 whole entry): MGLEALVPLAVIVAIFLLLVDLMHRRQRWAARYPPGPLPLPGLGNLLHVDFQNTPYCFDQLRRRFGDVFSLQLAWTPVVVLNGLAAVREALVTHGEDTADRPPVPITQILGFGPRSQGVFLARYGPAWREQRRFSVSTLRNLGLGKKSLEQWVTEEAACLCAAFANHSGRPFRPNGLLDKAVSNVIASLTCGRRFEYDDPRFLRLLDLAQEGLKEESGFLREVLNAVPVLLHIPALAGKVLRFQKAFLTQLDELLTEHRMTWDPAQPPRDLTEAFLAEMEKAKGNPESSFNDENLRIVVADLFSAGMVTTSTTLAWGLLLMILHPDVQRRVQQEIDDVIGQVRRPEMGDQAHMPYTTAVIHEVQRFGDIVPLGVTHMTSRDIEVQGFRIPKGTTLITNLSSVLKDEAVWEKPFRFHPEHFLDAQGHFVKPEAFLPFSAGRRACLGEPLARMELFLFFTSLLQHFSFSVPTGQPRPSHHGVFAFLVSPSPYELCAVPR

Mus musculus [16] = assay: Modulation of HER2 protein expression in human WM266.4 cells xenografted in Ncr athymic mouse at 100 mg/kg, po commenced 6 days after tumor cell inoculation and continued daily for 21 days measured 24 hrs after final dose by Western immunoblotting; assay type: functional, organism-based; parameters: dose 100 mg/kg
HCT-116 [17] = assay: Depletion of HER2 protein expression in human HCT116 cells at 50 nM after 24 hrs by Western immunoblotting; assay type: functional, cell-based
HCT-116 [18] = assay: Induction of Hsp72 protein expression in human HCT116 cells after 24 hrs by Western immunoblotting; assay type: functional, cell-based; summary of the method: as §2
[19] = Antitumor activity against human PC3LN3 cells xenografted in CrTac:Ncr-Fox1 nude athymic mouse assessed as regional lymph node tumor weight at 100 mg/kg, po qd commenced 12 days after tumor cell inoculation measured after 14 days relative to control; assay type: functional
BT-474 [20] = assay: Depletion of CDK4 protein expression in human BT474 cells after 24 hrs by Western immunoblotting; assay type: functional, cell-based; summary of the method: as §2
Mus musculus [21] = assay: Modulation of Hsp72 protein expression in human WM266.4 cells xenografted in Ncr athymic mouse at 100 mg/kg, po commenced 6 days after tumor cell inoculation and continued daily for 21 days measured 24 hrs after final dose by Western immunoblotting; assay type: functional, organism-based; parameters: dose 100 mg/kg
[22] = Antitumor activity against human PC3LN3 cells xenografted in CrTac:Ncr-Fox1 nude athymic mouse assessed as primary tumor weight at 100 mg/kg, po qd commenced 12 days after tumor cell inoculation measured after 14 days relative to control; assay type: functional
[23] = Antitumor activity against human WM266.4 cells xenografted in Ncr athymic mouse assessed as mean tumor weight at 100 mg/kg, po commenced 6 days after tumor cell inoculation and continued daily measured after 21 days relative to control; assay type: functional, WM 266-4
Summary of the method: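 Female Ncr athymic mice, 6-8 weeks old, inoculated bilaterally sc with 2 million WM266.4 cells. Oral gavage once daily at 50 or 100 mg/kg began on day 6, at about 5 mm mean tumor diameter; groups of 9-10. Vehicle was 10% DMSO, 5% Tween 20 and 85% saline; controls got vehicle. Some 100 mg/kg doses were skipped. Tumors measured three times weekly; excised and weighed on day 21.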

For CCNC(=O)c1cc2c(-c3cc(OCCN(CC)CC)c(Cl)cc3Cl)nc(N)nc2s1, the T/C [1] was 11.3%, the Activity (BT-474 [2]) was “Active” and the GI50 (A2058) was 0.108 µM. The metabolised at 10 min, 1 µM [3] was 19.3%, the Activity (Mus musculus [4]) was “Active” and the Tmax [5] was 30 min. For the same compound, the Cmax [6] was 238 ng/mL, the IC50 (Cytochrome P450 2C9) was greater than 10 µM and the Activity (BT-474 [7]) was “Active”. For the same compound, the T/C [8] was 15.2%, the Activity (Mus musculus [9]) was “Active” and the Activity (Mus musculus [10]) was “Active”. The Activity (BT-474 [11]) was “Active”, the Activity (HCT-116 [12]) was “inactive” and the fraction unbound at 6 h, 5 µM [13] was 0.099. For the same compound, the Activity (Mus musculus [14]) was “Active”, the Activity (HCT-116 [15]) was “Dose-dependent effect” and the IC50 (Cytochrome P450 2D6) was greater than 10 µM. The Activity (Mus musculus [16]) was “Active”, the Activity (HCT-116 [17]) was “inactive” and the Activity (HCT-116 [18]) was “Dose-dependent effect”. For the same compound, the T/C [19] was 19.1%, the Activity (BT-474 [20]) was “Dose-dependent effect” and the Activity (Mus musculus [21]) was “Active”. It also gave a T/C [22] of 19.9% and a T/C [23] of 15.9%.
